High-throughput results: PubChem BioAssay, several laboratories
Rows were chosen to be rich in hits. Some 4% of all compounds tested hit in one or more screens of this group.
Exocytosis inh – LAMP-1 surface exposure blockers, TALL-104 cells – cell-based, flow cytometry, MLPCN library, primary screen | TALL-104 LAMP-1 surface exposure; cells stimulated with thapsigargin and PMA | inhibition, % at 10 µM | 0.66% of 360,000 active;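 active = inhibition above about 55%, limit read from the data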
XBP1 UPR activ – activators of adaptive XBP1 UPR arm, primary screen, cell-based, CHO-XBP1 luciferase reporter, luminescence, uHTS; AID 463104, 2010; activation, % at 20 µM; IRE1-XBP1 UPR activation; percent of tunicamycin response, DMSO as zero; 0.33% of 330,000 active;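 active = versus positive control, 20 µM dose yields 30% or more activation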
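Signal: luciferase luminescence; Assay system: CHO-XBP1 luciferase reporter cells; Amount: one thousand reporter cells per well; Dosing: 20 µM single concentration, DMSO 1%; Benchmarks: high control tunicamycin 10 µg/mL final, low control DMSO vehicle only; Schedule: 6 h compound exposure at 37 °C, 5% CO2; Evaluation: percent activation relative to tunicamycin reference.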
Mdm2 MdmX PPI – inhibitors of human Mdm2-MdmX association, primary screen, cell-based, luminescence, split luciferase, SaOS-2, uHTS. Protein Mdm4 (Homo sapiens) + E3 ubiquitin-protein ligase Mdm2 (Homo sapiens), …. SaOS-2 split-luciferase Mdm2/MdmX complementation. inhibition, % at 8 µM. 3% of 330,000 active;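 active = inhibition of at least 50% at 8 µM in the primary screen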
CHOP UPR activ – activators of apoptotic CHOP UPR arm, primary screen, cell-based, CHO-CHOP luciferase reporter, luminescence, uHTS; UPR activation; percent of tunicamycin response over DMSO baseline; 0.34% of 330,000 active; activation, % at 10 µM;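 active = at 10 µM dose, activation of 40% or more, normalized to positive control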
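Material: CHO-CHOP cells, stable luciferase reporter of PERK-eIF2a-CHOP signalling; quantity: 500 reporter cells seeded per well; buffer or medium: F12 medium containing 10% fetal bovine serum; compound: one dose, 10 µM in 0.5% DMSO; incubation: 6 h compound treatment, 37 °C; measured by: Steady-Glo luciferase luminescence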
ABHD5 PLIN5 PPI – ABHD5-PLIN5 interaction inhibitors, primary screen, cell lysate, split luciferase complementation, luminescence; inhibition, % at 4 µM; Perilipin-5 (Homo sapiens) + 1-acylglycerol-3-phosphate O-acyltransferase ABHD5 (Homo …; 0.78% of 360,000 active; Split G. princeps luciferase complementation, 4 h;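 active = inhibition above the mean inhibition across every tested compound plus 3 SD, cut at about 22% in these data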
ABHD5-PLIN5 conf – ABHD5-PLIN5 interaction inhibitors, confirmation, biochemical, luminescence; 67% of 2,200 active; inhibition, % at 4 µM; shares compounds with ABHD5 PLIN5 PPI; in the data active = inhibition above about 23%
HNF4 counter – HNF4 dimerization inhibitors, counter-screen for ABHD5-PLIN5 interaction inhibitor project, biochemical, split-luciferase complementation, luminescence. AID 651674, 2012. 77% of 2,200 active. inhibition, % at 4 µM. shares compounds with ABHD5 PLIN5 PPI;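 active = mean inhibition across replicate wells exceeding the computed hit threshold, cut at about 13% in these data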;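 also: light from luciferase halves that rejoin when HNF4 fusion proteins dimerize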
Target sequence (P41235 whole entry, looked up, the tested form may be a part): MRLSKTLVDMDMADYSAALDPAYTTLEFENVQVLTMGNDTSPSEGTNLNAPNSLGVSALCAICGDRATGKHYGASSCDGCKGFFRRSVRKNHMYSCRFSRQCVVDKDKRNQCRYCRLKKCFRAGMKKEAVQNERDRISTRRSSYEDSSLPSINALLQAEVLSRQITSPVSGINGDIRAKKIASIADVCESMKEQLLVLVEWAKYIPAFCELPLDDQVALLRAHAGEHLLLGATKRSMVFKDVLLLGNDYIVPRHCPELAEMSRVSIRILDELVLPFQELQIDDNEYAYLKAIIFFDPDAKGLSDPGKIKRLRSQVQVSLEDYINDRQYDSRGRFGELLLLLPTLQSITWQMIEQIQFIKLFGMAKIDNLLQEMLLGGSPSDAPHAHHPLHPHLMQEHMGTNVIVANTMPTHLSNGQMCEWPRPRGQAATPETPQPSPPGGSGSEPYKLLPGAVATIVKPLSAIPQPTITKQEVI
Hits are given with their value; - = inactive; . = not tested or not shown; ! = not active in a repeat.

SMILES	Exocytosis inh	XBP1 UPR activ	Mdm2 MdmX PPI	CHOP UPR activ	ABHD5 PLIN5 PPI	ABHD5-PLIN5 conf	HNF4 counter
CNC(=S)NNC(=O)c1sccc1OCc1ccc(Cl)cc1Cl	-	-	-	-	-	.	.
CC(=O)c1ccc(OCc2cn(CC(=O)c3ccc(O)cc3)nn2)cc1	-	.	.	.	23.5	-	23.7
Cc1nc(CNC(=O)CC2C(=O)NCCN2Cc2ccoc2)nc2c1CCCC2 (configuration not stated)	-	-	-	-	34	45	34
C=C(C(=O)c1ccccc1)C(NC(C)(C)C)c1ccccc1 (configuration not stated)	-	.	.	.	42	65	54
CCOC(=O)c1c(-c2ccc(C)o2)csc1NC(=O)CN(C)CC(=O)Nc1ccc(C)cc1	-	-	-	-	26	-	53
CCN(CC)S(=O)(=O)c1ccc(C)c(NC(=O)Cc2ccc(S(=O)(=O)N3CCOCC3)s2)c1	-	-	-	-	23	-	-
CCCC12CN3CC(C)(CN(C1)C3c1ccc3c(c1)OCO3)C2=O (configuration not stated)	-	-	-	-	-	.	.
O=C(CCc1ccccc1)NCCSCc1c(F)cccc1Cl	-	-	-	-	-	.	.
CN1CCC(=C2c3ccccc3CC(=O)c3sccc32)CC1	-	-	-	-	27!	30	-
CCCCN1C(=O)/C(=C/C=C2\SCCN2C)SC1=S	-	-	-	-	30	25	21
COc1cc(/C=C2\COC/C(=C\c3cc(OC)c(OC)c(OC)c3)C2=O)cc(OC)c1OC	-	.	.	.	47	101	101
CN(Cc1ccco1)S(=O)(=O)c1nnc(NC(=O)c2ccccc2Cl)s1	-	-	-	-	30	46	74
CC1=C(CO)C(=O)OC([C@@H](C)C2CC[C@H]3C4C[C@H]5O[C@]56[C@@H](O)C=CC(=O)[C@]6(C)C4CC[C@]23C)C1 (some centres not stated)	-	.	.	.	65	77	77
COc1cc(N(Cc2ccccc2)Cc2ccccc2)c2ncn(C(C)C)c2c1	-	-	-	-	-	.	.
Cc1cccn2c(=O)c3cc(C#N)c(=NC(=O)c4cccs4)n(CCCOC(C)C)c3nc12	-	-	-	-	-	.	.
Cc1cc(N2CCCC2)c(F)cc1/C=C\[N+](=O)[O-]	74	.	.	.	47	97	95
CNc1cc(-c2ccc(OC)nc2)ncn1	-	.	.	.	-	.	.
COc1ccc(NC(=O)CSc2nnc(-c3ccco3)c(-c3ccco3)n2)cc1OC	-	-	-	-	-	.	.
CSc1nc(O)c(C(c2ccc(O)cc2)c2c(O)nc(SC)[nH]c2=O)c(=O)[nH]1	-	-	-	-	50.0	83.1	81.1
Cn1cc(/C=C/C(=O)c2ccccc2)c2ccccc21	-	-	-	-	-	.	.
Cn1cccc1/C=C1\CC(C(C)(C)C)C/C(=C\c2cccn2C)C1=O (configuration not stated)	-	-	-	-	25	-	26
CCSc1nnc(NC(=O)CSc2nnc(CNC(=O)c3ccccc3F)o2)s1	-	-	-	-	-	.	.
CN(Cc1cccc(C(F)(F)F)c1)C(=O)[C@H]1O[C@@H](n2ccc(N)nc2=O)[C@H](O)[C@@H]1O	-	.	.	.	-	.	.
Cc1ccc(-n2nnnc2SCC(=O)Nc2ccc3c(c2)OCCO3)cc1C	-	-	-	-	-	.	.
O=C(O)[C@H](Cc1ccccc1)N1C(=O)c2c(Cl)c(Cl)c(Cl)c(Cl)c2C1=O	-	-	-	-	71	-	-
SMILES	Exocytosis inh	XBP1 UPR activ	Mdm2 MdmX PPI	CHOP UPR activ	ABHD5 PLIN5 PPI	ABHD5-PLIN5 conf	HNF4 counter
COc1ccc(CCN2C(=O)C3C4CC(C5C(C(=O)NN)=NOC45)C3C2=O)cc1OC (configuration not stated)	-	-	-	-	-	.	.
Cc1cccn2c(=O)c(/C=C(\C#N)C(=O)NC3CCS(=O)(=O)C3)c(Oc3ccccc3Cl)nc12 (configuration not stated)	-	-	-	-	-	.	.
CC(=O)C1=C(C)OC(N)=C(C#N)C1c1cccc2ccccc12 (configuration not stated)	-	-	-	-	-	.	.
COc1ccc(NC(=O)c2cc(NC(=O)C3CCCCC3C(=O)O)ccc2N2CCOCC2)cc1 (configuration not stated)	-	-	-	-	24	-	-
Cc1ccccc1CNC(=O)Cn1cnc(S(=O)(=O)N2CCCC2)c1	-	-	-	-	-	.	.
CC1(C(=O)NCCc2ccccc2)Cc2c(-c3cccc(C(N)=O)c3)ccnc2O1 (configuration not stated)	-	.	.	.	-	.	.
CCC(=O)OC1(C)C(=O)C=C2C=C(CCCCNC(=O)OC(C)(C)C)OC=C2C1=O (configuration not stated)	.	-	-	-	.	.	.
O=C(Nc1ccc2c(c1)OCCO2)c1cc(F)c(F)cc1Cl	-	-	-	-	24	-	-
COc1ccc2oc(=O)c(C(=O)NCc3ccco3)cc2c1	-	-	-	-	34	-	-
C=C(C)C(=O)Nc1cccc(C2=NOC3(C2)C[C@@H](C(N)=O)N(C(=O)c2ccc(OC)cc2)C3)c1 (some centres not stated)	-	-	-	-	-	.	.
O=C(CCCc1ccccc1)Nc1ccccc1C(F)(F)F	-	-	-	-	-	.	.
CCN(CC)S(=O)(=O)c1cccc(NC(=O)COC(=O)/C=C/c2ccco2)c1	-	-	-	-	-	.	.
CN1CCN(C(=O)CCN2C(=O)/C(=C\c3ccc(F)cc3)SC2=S)CC1	-	-	-	-	-	.	.
O=C1C=CC(=O)N1CCCCCCCCCCN1C(=O)C=CC1=O	-	.	.	.	58	68	106
CN(C)S(=O)(=O)c1cccc(NC(=O)COC(=O)/C=C/c2ccco2)c1	-	-	-	-	25	-	27
CCc1ccc(/C=C/C(=O)c2ccc(N3CCOCC3)cc2)cc1	-	-	-	-	-	.	.
CN1/C(=C/C=C/c2n(C)c3cc([N+](=O)[O-])c([N+](=O)[O-])cc3[n+]2C)C(C)(C)c2ccccc21	-	.	.	.	34	35	56
O=C(Nc1ccc(N2CCOCC2)c(Cl)c1)c1ccc([N+](=O)[O-])o1	-	.	.	.	-	.	.
CCN(CC)C(=O)[C@H]1C[C@H](CC(=O)NCCc2ccccn2)C(=O)N2CCc3c([nH]c4cc(-c5ccco5)ccc34)[C@]12C	-	-	-	-	24	-	-
